# In PMC2190483 (The Journal of Experimental Medicine, 1976):
# B1: C5a: prepared by tryptic digestion of purified C5 prepared from human plasma (protein, UniProt P01031 678-751, looked up)
# C5a anaphylatoxin: TLQKKIEEIAAKYKHSVVKKCCYDGACVNNDETCEQRAARISLGPRCIKAFTECCVVASQLRANISHKDMQLGR
# modifications: C5a anaphylatoxin
# What was measured:
# human eosinophils [1] = assay: Chemotactic deactivation of eosinophils, assessed by response to Val-Gly-Ser-Glu; type: cell-based; conditions: for deactivation (qualitative): 10-r' M tetrapeptide, response to valyl-tetrapeptide, Fig. 3
# Method in brief: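 Leukocytes from hypereosinophilic donors were dextran-sedimented, washed and resuspended in HBSS with 0.4% ovalbumin and Tris-HCl pH 7.4. Eosinophils were preincubated 2–40 min at 37°C with graded valyl- or alanyl-tetrapeptide, then washed three times. They were then challenged in a Boyden chamber (3-µm filter) with 10^-7 M valyl-tetrapeptide. Residual response is given as % of buffer-treated cells, mean ±1 SD of three experiments.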
# human eosinophils [2] = assay: Cross-deactivation of eosinophils, assessed by response to C5a; type: cell-based; conditions: 10-12 M tetrapeptide pretreatment; Fig. 4
# Method in brief: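 Eosinophils in HBSS-ovalbumin were pretreated 2–40 min at 37°C with graded valyl- or alanyl-tetrapeptide and washed three times. They were then challenged in a Boyden chamber with C5a at the level derived from 2.5 µg equivalent of C5/ml. C5a came from tryptic digestion of human plasma C5, heated 20 min at 61°C and centrifuged. Results are % of buffer-treated control, mean ±1 SD, three experiments.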
# neutrophils = assay: Neutrophil chemotaxis to valyl-tetrapeptide and its inhibition by tripeptides; type: cell-based, human; conditions: for irreversible inhibition of the neutrophil response: response to 10^-7 M valyl-tetrapeptide; for inhibition of the response of neutrophils: tripeptide added to the stimulus, equimolar to valyl-tetrapeptide; for chemotactic response of neutrophils: valyl-tetrapeptide stimulus, neutrophils purified to 98%
# Method in brief: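 Neutrophils from normal donors were isolated on Ficoll-Hypaque to 98% purity, washed and resuspended in HBSS-ovalbumin. They were tested in modified Boyden chambers with a 3-µm filter against 10^-7 M valyl-tetrapeptide, with or without NH2- or COOH-terminal tripeptide, for 2½–3 h at 37°C. Migrated cells were counted blind in 10 hpf from duplicate chambers as net neutrophils/hpf.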
# human eosinophils [3] = assay: Modulation; type: cell-based; conditions: for irreversible inhibition of the eosinophil response to 10-7 M valyl-tetrapeptide: neutrophil comparison; for inhibition of response to 10-7 M valyl-tetrapeptide: pretreatment with 10^-7 M tripeptide followed by washing; for inhibition of the valyl-tetrapeptide effect: 10^-7 M tripeptide added with the stimulus
# Method in brief: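 Tripeptides or amides were added to the stimulus compartment with 10^-7 M valyl-tetrapeptide or to the cell compartment. Alternatively, eosinophils were preincubated with them 20 min at 37°C and washed three times. Migration in a modified Boyden chamber (3-µm filter, 2½–3 h, 37°C) was counted as net eosinophils/hpf. It is expressed as % of the response of buffer-treated cells.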
# human eosinophils [4] = assay: Eosinophil chemotaxis in modified Boyden chambers; type: cell-based; conditions: for chemotactic activity (qualitative): eosinophils; for magnitude of the maximum eosinophil response (rank among tetrapeptides): Discussion, Fig. 1
# Method in brief: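 Blood from donors with 26–89% eosinophilia was citrate/dextran-sedimented 30 min at 37°C and centrifuged 100 g for 10 min. Leukocytes were washed three times into HBSS-0.4% ovalbumin-Tris pH 7.4. Stimuli in the lower compartment were separated from cells by a 3-µm filter, incubated 2½–3 h at 37°C. Fixed, stained filters were read blind at background depth (2–8 cells/hpf), 10 hpf from duplicate chambers, as net cells/hpf.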
# human eosinophils [5] = assay: Suppression of the eosinophil chemotactic response to C5a by tripeptides; type: cell-based; conditions: for inhibition of response to C5a: pretreatment with 10^-7 M tripeptide followed by washing; for inhibition of the C5a-stimulated response: 10^-7 M tripeptide added with the stimulus
# Method in brief: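 NH2-terminal tripeptide was added to the stimulus compartment with C5a in two experiments. In three experiments, eosinophils were pretreated with COOH-terminal tripeptide and washed. The C5a stimulus was a tryptic digest of purified human plasma C5, heat-treated 20 min at 61°C.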
# human eosinophils [6] = type: cell-based
# Method in brief: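 Eosinophils were pretreated 20 min at 37°C with deactivating valyl-tetrapeptide or COOH-terminal tripeptide, with Val-Gly-Ser present at graded concentrations. They were then washed three times. Residual chemotactic response to 10^-7 M valyl-tetrapeptide was measured in Boyden chambers. It is expressed as mean % of buffer-exposed control response, from two experiments with different donors.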
molecule,measurement,setting,value
Ala-Gly-Ser-Glu,deactivation (qualitative),human eosinophils [1],substantial deactivation
same,effect on eosinophil responsiveness to C5a,human eosinophils [2],did not decrease
Gly-Ser-Glu,irreversible inhibition of the neutrophil response,neutrophils; experiment 1,33%
same,irreversible inhibition of the neutrophil response,neutrophils; experiment 2,28%
same,effect when mixed with stimulus,human eosinophils [3]; 10^-7 M mixed with an equimolar quantity of valyl-tetrapeptide stimulus,ineffective
same,irreversible inhibition of the eosinophil response to 10-7 M valyl-tetrapeptide,human eosinophils [3]; experiment 1,61%
same,irreversible inhibition of the eosinophil response to 10-7 M valyl-tetrapeptide,human eosinophils [3]; experiment 2,74%
same,inhibition of response to 10-7 M valyl-tetrapeptide,human eosinophils [3]; experiment 2 of three,62%
same,inhibition of response to 10-7 M valyl-tetrapeptide,human eosinophils [3]; experiment 3 of three,48%
same,chemotactic activity (qualitative),human eosinophils [4],only marginally chemotactic
same,inhibition of response to C5a,human eosinophils [5]; experiment 1 of three,71%
same,inhibition of response to C5a,human eosinophils [5]; experiment 2 of three,53%
same,inhibition of response to C5a,human eosinophils [5]; experiment 3 of three,37%
Leu- Ser-Glu [Leu-Ser-Glu],maximum activity as fraction of maximum chemotactic activity of tetrapeptides,"human eosinophils [4]; versus maximum obtained with 10^-7 M tetrapeptides, Fig. 2",approximately two-thirds
Leu-Gly-Ser-Glu,magnitude of the maximum eosinophil response (rank among tetrapeptides),human eosinophils [4],the least
Phe-Gly-Ser-Glu,deactivating activity (qualitative),human eosinophils [1]; at 10^-6 M,comparable to 10-~ M alanyl-tetrapeptide
same,deactivating activity (qualitative),human eosinophils [1]; at 10^-7 M,minimally evident
same,magnitude of the maximum eosinophil response (rank among tetrapeptides),human eosinophils [4],greatest maximum response
Val-Gly-Ser,reduction of the neutrophil response to 10-7 M valyl-tetrapeptide,"neutrophils; equimolar concentrations, Discussion",Approximately 50%
same,inhibition of the response of neutrophils,neutrophils; experiment 1,49%
same,inhibition of the response of neutrophils,neutrophils; experiment 2,54%
same,inhibition of the valyl-tetrapeptide effect,human eosinophils [3]; experiment 1 of two,47%
same,inhibition of the valyl-tetrapeptide effect,human eosinophils [3]; experiment 2 of two,61%
same,inhibition of the eosinophil response,"human eosinophils [3]; on the stimulus side with 10^-7 M valyl-tetrapeptide, equimolar concentrations, Discussion, Fig. 5",50-60%
same,inhibition of the eosinophil response,"human eosinophils [3]; tripeptide added to the 10^-7 M tetrapeptide stimulus at approximately an equimolar concentration, Fig. 5, Results",50%
same,protection against the COOH-terminal tripeptide,human eosinophils [6]; at an equimolar concentration or at a 10-fold excess,no protection
same,protection from deactivation by valyl-tetrapeptide,human eosinophils [6]; equimolar concentration of tripeptide and deactivating valyl-tetrapeptide,40-50%
same,protection from deactivation by valyl-tetrapeptide (qualitative),human eosinophils [6]; tripeptide at 10^-7 M with 10^-8 M valyl-tetrapeptide,completely protective
same,chemotactic activity (qualitative),human eosinophils [4],only marginally chemotactic
same,inhibition of the C5a-stimulated response,human eosinophils [5]; experiment 1 of two,18%
same,inhibition of the C5a-stimulated response,human eosinophils [5]; experiment 2 of two,29%
Val-Gly-Ser-Glu,chemotactic response of neutrophils,neutrophils; experiment 1,16.9 neutrophils/hpf
same,chemotactic response of neutrophils,neutrophils; experiment 2,21.4 neutrophils/hpf
same,deactivation (qualitative),human eosinophils [1],substantial deactivation
same,control chemotactic response,"human eosinophils [4]; 10^-7 M stimulus, Table I, donor 2 (37% eosinophilia)",12.3 net eosinophils per hpf
same,control chemotactic response,"human eosinophils [4]; 10^-7 M stimulus, Table II, experiment 2, buffer-exposed cells",11.7 net eos/hpf
same,chemotactic response of eosinophils,"human eosinophils [4]; valyl-tetrapeptide stimulus, neutrophil comparison, experiment 2",15.3 eosinophils (eos)/hpf
same,effect on eosinophil responsiveness to C5a,human eosinophils [2],did not decrease
B1,control chemotactic response,"human eosinophils [4]; C5a derived from 2.5 µg equivalent of C5/ml, Fig. 4, donor 2 (43% eosinophilia)",16.5 net eos/hpf
same,control chemotactic response,"human eosinophils [4]; C5a derived from 2.5 µg equivalent of C5/ml, Fig. 4, donor 3 (59% eosinophilia)",18.8 net eos/hpf
